Converted amounts (≈) assume the structure as drawn.
Columns and labels:
[1] = Fraction unbound in dog plasma; type: ADME, cell-free, Canis lupus familiaris
[2] = target: T1, Glucose-dependent insulinotropic receptor (Mus musculus) (UniProt Q7TQP3); test: Agonist activity at mouse GPR119 expressed in CHO cells co-expressing Galpha15 assessed as increase in intracellular cAMP level after 60 mins by HTRF assay relative to control; type: functional, cell-based
T1 sequence (whole entry): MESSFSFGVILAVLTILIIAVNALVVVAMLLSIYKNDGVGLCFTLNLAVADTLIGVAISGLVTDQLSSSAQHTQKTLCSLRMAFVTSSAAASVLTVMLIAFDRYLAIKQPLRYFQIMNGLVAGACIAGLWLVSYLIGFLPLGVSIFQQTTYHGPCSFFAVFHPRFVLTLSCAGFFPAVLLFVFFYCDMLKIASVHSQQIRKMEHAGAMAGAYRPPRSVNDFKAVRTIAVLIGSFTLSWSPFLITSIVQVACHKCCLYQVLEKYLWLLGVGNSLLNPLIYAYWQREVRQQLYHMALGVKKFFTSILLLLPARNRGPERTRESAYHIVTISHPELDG
Method in brief: (§1)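 EC50 values are means of at least 2 independent experiments, with a few single determinations. Maximal response is reported as the percentage of cAMP stimulation at the maximal dose tested, normalised to an internal agonist control set as 100%.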

[3] = Volume of distribution in Beagle dog at 0.5 mg/kg, iv by LC-MS/MS analysis; type: ADME, organism-based, Canis lupus familiaris; settings: in vivo
Rattus norvegicus [4] = test: Unbound volume of distribution in Wistar Han rat at 0.5 mg/kg, iv by LC-MS/MS analysis; type: ADME, organism-based; settings: in vivo
[5] = Agonist activity at rhesus monkey GPR119; design: species or system Macaca mulatta
[6] = target: T2, Nuclear receptor subfamily 1 group I member 2 (Homo sapiens, UniProt O75469); test: Activity at human PXR; type: ADME
T2 sequence (O75469 whole entry): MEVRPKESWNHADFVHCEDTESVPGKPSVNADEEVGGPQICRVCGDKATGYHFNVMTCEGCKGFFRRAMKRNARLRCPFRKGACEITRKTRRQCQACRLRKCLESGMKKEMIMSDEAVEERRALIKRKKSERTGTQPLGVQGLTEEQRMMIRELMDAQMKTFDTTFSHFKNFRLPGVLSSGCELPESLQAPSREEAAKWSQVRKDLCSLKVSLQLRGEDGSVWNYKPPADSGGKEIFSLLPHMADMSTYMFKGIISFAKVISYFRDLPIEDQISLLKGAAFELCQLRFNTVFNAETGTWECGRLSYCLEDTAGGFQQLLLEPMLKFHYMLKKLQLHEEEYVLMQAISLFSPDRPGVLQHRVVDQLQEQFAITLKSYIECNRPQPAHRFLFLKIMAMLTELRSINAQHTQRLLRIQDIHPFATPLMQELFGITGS

[7] = Lipophilicity, log D of the compound at pH 7 by HPLC method; type: physicochemical; settings: buffer
[8] = Plasma clearance in Wistar Han rat at 0.5 mg/kg, iv by LC-MS/MS analysis; type: ADME, organism-based
[9] = Half life in Beagle dog at 0.5 mg/kg, iv by LC-MS/MS analysis; type: ADME, organism-based, Canis lupus familiaris; settings: in vivo
Mus musculus = test: Antidiabetic activity in C57BL/6 Tac mouse assessed as maximum decrease in blood glucose AUC administered via oral gavage 30 mins prior to oral glucose load measured at 20 to 60 mins post glucose challenge by OGTT; type: functional; settings: C57BL/6, po, read-out: MED
Method in brief: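 Eleven-week-old lean C57BL/6 Tac mice (n = 8/group) were fasted overnight and dosed by oral gavage in PEG400/23.5% HPBCD (15/85 v/v). Oral glucose (3 g/kg) was given 30 min later. Tail-nick glucometer glucose at 0, 20, 40, 60 min; glucose AUC per mouse, expressed as % change vs vehicle, with t-test or one-way ANOVA. Dose titration gave the minimal dose for maximal efficacy.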

[10] = target: T3, Voltage-gated inwardly rectifying potassium channel KCNH2 (Homo sapiens, UniProt Q12809)
T3 sequence (Q12809 whole entry): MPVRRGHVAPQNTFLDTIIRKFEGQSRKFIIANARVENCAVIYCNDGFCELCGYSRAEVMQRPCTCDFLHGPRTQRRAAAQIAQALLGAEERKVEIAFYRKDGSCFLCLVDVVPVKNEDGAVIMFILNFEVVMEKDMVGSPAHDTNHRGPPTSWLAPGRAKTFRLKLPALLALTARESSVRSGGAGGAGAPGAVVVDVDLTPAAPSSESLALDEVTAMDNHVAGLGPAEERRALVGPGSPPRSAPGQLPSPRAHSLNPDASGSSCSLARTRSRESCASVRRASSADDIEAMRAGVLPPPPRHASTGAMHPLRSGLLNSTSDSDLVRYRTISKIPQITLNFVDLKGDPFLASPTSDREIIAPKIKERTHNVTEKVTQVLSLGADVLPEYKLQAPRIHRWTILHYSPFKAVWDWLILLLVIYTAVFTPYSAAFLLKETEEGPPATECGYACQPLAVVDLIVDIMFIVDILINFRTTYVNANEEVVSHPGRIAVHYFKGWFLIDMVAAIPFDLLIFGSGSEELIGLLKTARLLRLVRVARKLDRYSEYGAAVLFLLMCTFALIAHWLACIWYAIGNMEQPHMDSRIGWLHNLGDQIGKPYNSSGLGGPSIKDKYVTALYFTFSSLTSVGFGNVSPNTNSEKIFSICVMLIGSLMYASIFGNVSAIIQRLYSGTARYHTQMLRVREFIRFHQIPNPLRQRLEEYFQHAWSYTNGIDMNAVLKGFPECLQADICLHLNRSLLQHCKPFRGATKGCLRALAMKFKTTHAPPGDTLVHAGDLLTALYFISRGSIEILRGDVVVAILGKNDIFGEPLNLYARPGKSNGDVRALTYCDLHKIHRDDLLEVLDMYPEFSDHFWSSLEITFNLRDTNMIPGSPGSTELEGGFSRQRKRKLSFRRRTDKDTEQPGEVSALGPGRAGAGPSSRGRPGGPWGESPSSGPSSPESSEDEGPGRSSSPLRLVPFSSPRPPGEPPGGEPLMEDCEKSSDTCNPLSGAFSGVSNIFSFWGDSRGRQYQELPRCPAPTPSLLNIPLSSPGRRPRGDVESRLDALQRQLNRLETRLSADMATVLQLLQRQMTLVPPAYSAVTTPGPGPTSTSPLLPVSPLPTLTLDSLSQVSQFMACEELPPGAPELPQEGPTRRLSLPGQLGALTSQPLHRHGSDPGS

[11] = Fraction unbound in rat plasma; type: ADME, cell-free
[12] = Fraction unbound in human plasma; type: ADME, cell-free
Rattus norvegicus [13] = test: Unbound clearance in Wistar Han rat at 0.5 mg/kg, iv by LC-MS/MS analysis; type: ADME, organism-based; settings: in vivo
[14] = Intrinsic clearance in human liver microsomes; type: ADME, microsome; settings: read-out: CLH
Cytochrome P450 3A4 = Cytochrome P450 3A4 (Homo sapiens, UniProt P08684); test: Inhibition of CYP3A4 (unknown origin); type: ADME
Cytochrome P450 3A4, sequence (P08684 whole entry): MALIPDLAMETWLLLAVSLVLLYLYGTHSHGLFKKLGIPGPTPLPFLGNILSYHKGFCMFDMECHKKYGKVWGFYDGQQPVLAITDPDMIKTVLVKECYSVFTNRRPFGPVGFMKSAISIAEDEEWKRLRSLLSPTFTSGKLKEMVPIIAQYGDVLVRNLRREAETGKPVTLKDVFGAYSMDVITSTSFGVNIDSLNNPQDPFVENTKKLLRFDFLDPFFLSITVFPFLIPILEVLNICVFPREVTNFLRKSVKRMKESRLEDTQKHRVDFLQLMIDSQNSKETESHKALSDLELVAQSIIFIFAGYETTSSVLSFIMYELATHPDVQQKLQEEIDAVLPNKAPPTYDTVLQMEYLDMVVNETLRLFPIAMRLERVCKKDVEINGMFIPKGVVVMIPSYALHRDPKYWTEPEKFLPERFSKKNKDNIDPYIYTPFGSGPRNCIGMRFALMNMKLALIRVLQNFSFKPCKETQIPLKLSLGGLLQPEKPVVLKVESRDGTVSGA

[15] = Oral bioavailability in Beagle dog by LC-MS/MS analysis; type: ADME, organism-based, Canis lupus familiaris; settings: in vivo
[16] = Solubility in fasted state simulated intestinal fluid using crystalline compound by equilibration method; type: physicochemical
[17] = Fraction unbound in rhesus monkey plasma; type: ADME, cell-free, Macaca mulatta
[18] = Plasma clearance in rhesus monkey at 0.5 mg/kg, iv by LC-MS/MS analysis; type: ADME, organism-based, Macaca mulatta
[19] = Plasma clearance in Beagle dog at 0.5 mg/kg, iv by LC-MS/MS analysis; type: ADME, organism-based, Canis lupus familiaris
[20] = target: T4, Glucose-dependent insulinotropic receptor (Homo sapiens) (UniProt Q8TDV5); test: Agonist activity at human GPR119 expressed in HEK293 cells assessed as increase in intracellular cAMP level after 60 mins by HTRF assay relative to control; type: functional, cell-based; method in brief: as §1
T4 sequence (whole entry): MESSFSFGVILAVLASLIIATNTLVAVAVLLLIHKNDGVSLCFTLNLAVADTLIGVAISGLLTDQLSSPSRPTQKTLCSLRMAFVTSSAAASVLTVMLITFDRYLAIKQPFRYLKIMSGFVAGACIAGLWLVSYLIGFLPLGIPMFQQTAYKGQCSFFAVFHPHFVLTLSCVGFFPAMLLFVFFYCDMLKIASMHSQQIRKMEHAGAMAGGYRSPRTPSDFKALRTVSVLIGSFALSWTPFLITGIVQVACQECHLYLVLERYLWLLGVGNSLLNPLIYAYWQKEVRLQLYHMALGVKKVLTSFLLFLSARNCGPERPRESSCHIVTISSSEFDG

[21] = Intrinsic clearance in dog liver microsomes; type: ADME, Canis lupus familiaris, microsome; settings: read-out: CLH
[22] = Volume of distribution in rhesus monkey at 0.5 mg/kg, iv by LC-MS/MS analysis; type: ADME, organism-based, Macaca mulatta; settings: in vivo
[23] = Ratio of drug level in C57BL/6 Tac mouse blood to plasma at 0.1 mg/kg, po via gavage measured at 90 mins post dose; type: ADME, organism-based; settings: blood and plasma
[24] = Oral bioavailability in Wistar Han rat by LC-MS/MS analysis; type: ADME, organism-based; settings: in vivo
[25] = Volume of distribution in Wistar Han rat at 0.5 mg/kg, iv by LC-MS/MS analysis; type: ADME, organism-based; settings: in vivo
[26] = Drug uptake in C57BL/6 Tac mouse blood at 0.1 mg/kg, po via gavage measured at 90 mins post dose; type: ADME, organism-based; settings: whole blood, read-out: Drug uptake
Method in brief: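 Blood drug concentration was taken at 90 min after an oral 0.1 mpk dose in mice, within oGTT dose-titration PK/PD studies.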

[27] = target: T5, Glucose-dependent insulinotropic receptor (Homo sapiens, UniProt Q8TDV5); test: Agonist activity at human GPR119 expressed in HEK293 cells assessed as increase in intracellular cAMP level after 60 mins by HTRF assay; type: functional, cell-based
T5 sequence (Q8TDV5 whole entry): T4 sequence (whole entry)
Method in brief: (§2)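 cAMP stimulation is also given as % control at the top concentration, relative to an internal agonist control set at 100% cAMP stimulation. EC50 values are means of at least 2 independent experiments, except for two compounds.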

[28] = Kinetic solubility in fasted state simulated intestinal fluid at pH 6.5; type: physicochemical; settings: read-out: Kinetic_solubility
[29] = Half life in rhesus monkey at 0.5 mg/kg, iv by LC-MS/MS analysis; type: ADME, organism-based, Macaca mulatta; settings: in vivo
[30] = Intrinsic clearance in rhesus monkey liver microsomes; type: ADME, Macaca mulatta, microsome; settings: read-out: CLH
[31] = Intrinsic clearance in rat liver microsomes; type: ADME, microsome; settings: read-out: CLH
[32] = Oral bioavailability in rhesus monkey by LC-MS/MS analysis; type: ADME, organism-based, Macaca mulatta; settings: in vivo
[33] = Half life in Wistar Han rat at 0.5 mg/kg, iv by LC-MS/MS analysis; type: ADME, organism-based; settings: in vivo
[34] = target: T3, Voltage-gated inwardly rectifying potassium channel KCNH2; test: Inhibition of human ERG by PatchXpress method
[35] = target: T6, Glucose-dependent insulinotropic receptor (Mus musculus, UniProt Q7TQP3); test: Agonist activity at mouse GPR119 expressed in CHO cells co-expressing Galpha15 assessed as increase in intracellular cAMP level after 60 mins by HTRF assay; type: functional, cell-based; method in brief: as §2
T6 sequence (Q7TQP3 whole entry): T1 sequence (whole entry)

## COCc1cnc(N2CCC([C@H]3C[C@H]3CCOc3cc(F)c(CC(=O)N4CCC4)c(F)c3)CC2)nc1
[1]
  fraction unbound: 0.055
[2]
  Activity: 116%
[3]
  Vd: 4.3 L/kg
Rattus norvegicus [4]
  Vdu: 72 L/kg
[5]
  EC50: 0.0001 µM
[6]
  EC50: > 30 µM
[7]
  logD: 4.1
[8]
  clearance: 29 mL/min/kg
[9]
  half-life: 29 h
Mus musculus
  minimal effective dose: 0.1 mg/kg
[10]
  IC50: 9.1 to 9.2 µM
[11]
  fraction unbound: 0.067
[12]
  fraction unbound: 0.038
Rattus norvegicus [13]
  CL free: 430 mL/min/kg
[14]
  CLint scaled: 39 mL/min/kg
Cytochrome P450 3A4
  IC50: > 50 µM
[15]
  bioavailability: 55%
[16]
  solubility thermodynamic: 51 µg/mL (≈ 102 µM)
[17]
  fraction unbound: 0.08
[18]
  clearance: 14 mL/min/kg
[19]
  clearance: 2 mL/min/kg
[20]
  Activity: 91%
[21]
  CLint scaled: 39 mL/min/kg
[22]
  Vd: 3.5 L/kg
[23]
  blood plasma ratio at 1.5 h: 0.55
[24]
  bioavailability: 80%
[25]
  Vd: 4.8 L/kg
[26]
  concentration at 1.5 h: 10 nM
[27]
  EC50: 0.0002 µM
[28]
  solubility kinetic: 139 µM (≈ 69.6 µg/mL)
[29]
  half-life: 7.6 h
[30]
  CLint scaled: 44 mL/min/kg
[31]
  CLint scaled: 189 mL/min/kg
[32]
  bioavailability: 44%
[33]
  half-life: 3.5 h
[34]
  IC50: 12 µM
[35]
  EC50: 0.0008 µM

From ChEMBL document CHEMBL3994654, “Discovery of phenyl acetamides as potent and selective GPR119 agonists” (Bioorg Med Chem Lett, 2017)
